Reference: ChEMBL document CHEMBL1137100, “Design, synthesis, and antiviral activity of certain 3-substituted 2,5,6-trichloroindole nucleosides” (J Med Chem, 2004)

Experiments:
[1] = Cytotoxicity against KB cells was determined by crystal violet staining and spectrophotometric quantitation of dye eluted from stained cells; assay type: functional, cell-based
Method in brief: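 KB cells seeded at 3000–5000 per well, incubated overnight at 37 °C, then exposed to compound at six to eight concentrations for 48 h at 37 °C in CO₂ (two population doublings). Fixed with 95% ethanol, stained with 0.1% crystal violet, dye eluted with acidified ethanol, read at 570 nm. IC50 by linear regression of % inhibition vs log10 concentration.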

Human alphaherpesvirus 1 = test: Inhibitory concentration required against herpes simplex virus type-1 (HSV-1) expressed in BSC-1 cells was determined by ELISA assay; assay type: functional, organism-based; conditions: Human alphaherpesvirus 1, BSC-1
Method in brief: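 HSV-1 KOS strain. BSC-1 cells, 10 000 per well in MEM(E) with 10% calf serum, incubated overnight at 37 °C, then drug plus virus at 100 pfu/well, quadruplicate wells, 3 days at 37 °C. Detection with HRP-conjugated rabbit anti-HSV-1 antibody and TMB substrate, stopped with H₂SO₄ after 15 min, absorbance at 450 and 570 nm. IC50 by regression vs log10 concentration; acyclovir as positive control.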

HFF = test: Cytotoxicity produced in stationary HFF cells was determined by microscopic inspection of uninfected cells; assay type: functional, cell-based; conditions: Homo sapiens
Method in brief: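 Uninfected stationary HFF cells inspected microscopically for cytotoxicity, scored at the time of HCMV plaque enumeration (7–10 days at 37 °C), duplicate wells. Compounds from 10 mg/mL DMSO stocks diluted in growth medium. IC50 from linear regression of % inhibition vs log10 concentration.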

Human betaherpesvirus 5 = test: Inhibitory concentration required against human cytomegalovirus (HCMV) expressed in HFF cells was determined by plaque reduction assay; assay type: functional, organism-based; conditions: Human betaherpesvirus 5, HFF
Method in brief: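 HCMV Towne strain, isolate P₀. HFF monolayers infected with about 100 pfu per cm²; after adsorption, compound (diluted from 10 mg/mL DMSO stock) added at four to eight concentrations in duplicate wells. Incubated 7–10 days at 37 °C, fixed and stained with crystal violet, plaques counted microscopically. IC50 from regression of % plaque reduction vs log10 concentration; ganciclovir as positive control.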

Compound | IC50 [1] [µM] | IC50 (Human alphaherpesvirus 1) [µM] | IC50 (HFF) [µM] | IC50 (Human betaherpesvirus 5) [µM]
O=Cc1c(Cl)n(C2O[C@H](CO)[C@@H](O)C2O)c2cc(Cl)c(Cl)cc12 (single isomer, unassigned) | 45 | 40 | 45 | 0.23
OC[C@H]1O[C@@H](n2c(Br)nc3cc(Cl)c(Cl)cc32)C(O)[C@@H]1O (single isomer, unassigned) | > 100 | 130 |  | 0.7
O=Cc1c(Br)n(C2O[C@H](CO)[C@@H](O)C2O)c2cc(Cl)c(Cl)cc12 (single isomer, unassigned) | 50 | 20 | 32 | 0.32
O=C(c1c(Cl)n(C2O[C@H](CO)[C@@H](O)C2O)c2cc(Cl)c(Cl)cc12)C(F)(F)F (single isomer, unassigned) | 20 | 15 | 32 | 6.2
CCCC(=O)OC[C@H]1OC(n2c(Cl)c(C=O)c3cc(Cl)c(Cl)cc32)C(O)[C@@H]1O (single isomer, unassigned) | 40 | 9 | 32 | 0.25
CC(=O)OC[C@H]1OC(n2c(Cl)c(C(C)=O)c3cc(Cl)c(Cl)cc32)C(O)[C@@H]1O (single isomer, unassigned) | 40 | 20 | 32 | 0.3
OC[C@H]1OC(n2c(Cl)c(I)c3cc(Cl)c(Cl)cc32)C(O)[C@@H]1O (single isomer, unassigned) | 65 | 20 | 32 | 12
Cc1c(Cl)n(C2O[C@H](CO)[C@@H](O)C2O)c2cc(Cl)c(Cl)cc12 (single isomer, unassigned) | > 100 | 70 | 32 | 32
CC(=O)OC[C@H]1OC(n2c(Br)c(C=O)c3cc(Cl)c(Cl)cc32)[C@H](O)[C@@H]1O (some centres not stated) | 40 | 15 | 32 | 0.32
CC(=O)OC[C@H]1OC(n2c(Cl)c(C#N)c3cc(Cl)c(Cl)cc32)C(O)[C@@H]1O (single isomer, unassigned) | 70 | 50 | 32 | 2.5
OC[C@H]1OC(n2c(Cl)c(-c3ccco3)c3cc(Cl)c(Cl)cc32)C(O)[C@@H]1O (single isomer, unassigned) | 80 | 50 | 32 | 42
O=CCc1c(Cl)n(C2O[C@H](CO)[C@@H](O)C2O)c2cc(Cl)c(Cl)cc12 (single isomer, unassigned) | 70 | > 100 | > 100 | 4
CCC(=O)OC[C@H]1OC(n2c(Cl)c(C=O)c3cc(Cl)c(Cl)cc32)C(O)[C@@H]1O (single isomer, unassigned) | 50 | 10 | 32 | 0.22
OC[C@H]1O[C@@H](n2c(Cl)nc3cc(Cl)c(Cl)cc32)C(O)[C@@H]1O (single isomer, unassigned) | 210 |  |  | 2.9
CCC(=O)c1c(Cl)n(C2O[C@H](CO)[C@@H](O)C2O)c2cc(Cl)c(Cl)cc12 (single isomer, unassigned) | 100 | 20 | > 100 | 2.5
Nc1nc2c(ncn2COC(CO)CO)c(=O)[nH]1 [GANCICLOVIR] | > 100 |  | > 100 | 
N#Cc1c(Cl)n(C2O[C@H](CO)[C@@H](O)C2O)c2cc(Cl)c(Cl)cc12 (single isomer, unassigned) | 65 | 15 | 32 | 0.55
CCC(=O)c1c(Cl)n(C2O[C@H](COC(C)=O)[C@@H](O)C2O)c2cc(Cl)c(Cl)cc12 (single isomer, unassigned) | 100 | 15 | > 100 | 3.2
CC(=O)OC[C@H]1OC(n2c(Cl)c(C=O)c3cc(Cl)c(Cl)cc32)[C@H](O)[C@@H]1O (some centres not stated) | 35 | 20 | 32 | < 0.1
COC(=O)OC[C@H]1OC(n2c(Cl)c(C=O)c3cc(Cl)c(Cl)cc32)C(O)[C@@H]1O (single isomer, unassigned) | 50 | 15 | 32 | 0.2
OC[C@H]1OC(n2c(Cl)c(-c3ccsc3)c3cc(Cl)c(Cl)cc32)C(O)[C@@H]1O (single isomer, unassigned) | 60 | 45 | > 100 | 31
OC[C@H]1OC(n2c(Cl)c(Cl)c3cc(Cl)c(Cl)cc32)C(O)[C@@H]1O (single isomer, unassigned) | 80 | 45 | 32 | 38
CC(=O)c1c(Cl)n(C2O[C@H](CO)[C@@H](O)C2O)c2cc(Cl)c(Cl)cc12 (single isomer, unassigned) | 50 | 20 | > 100 | 0.31
